Source: ChEMBL document CHEMBL3596186, “Synthesis and biological evaluation of diarylthiazole derivatives as antimitotic and antivascular agents with potent antitumor activity” (Bioorg Med Chem, 2015)
The source made the active and inactive calls. No cut-off for these calls is given here.

Legend:
HCT-116 [1] = experiment: Antiproliferative activity against human HCT116 cells after 48 hrs by MTT assay; type: functional, cell-based; conditions: HCT-116, 48 h
Method in brief: (§1)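 HCT116, HepG2, SMMC-7721, SK-OV-3 and A2780s grown in DMEM; A549 and MCF-7 in RPMI-1640; all with 10% FBS and penicillin/streptomycin at 37 °C, 5% CO2. Log-phase cells at 40,000-50,000 cells/mL treated with graded concentrations for 48 h. MTT 3 h, DMSO solubilization, A570. IC50 from percent growth versus untreated control; mean ± SEM of ≥3 independent dose-response experiments.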

HepG2 = experiment: Antiproliferative activity against human HepG2 cells after 48 hrs by MTT assay; type: functional, cell-based; conditions: HepG2, 48 h; method in brief: as §1
[2] = Antiproliferative activity against human A2780S cells after 48 hrs by MTT assay; type: functional, cell-based; conditions: A2780, 48 h; method in brief: as §1
[3] = Antiproliferative activity against human […] cells after 48 hrs by MTT assay; type: functional, cell-based; method in brief: as §1
SK-OV-3 = experiment: Antiproliferative activity against human SKOV3 cells after 48 hrs by MTT assay; type: functional, cell-based; conditions: SK-OV-3, 48 h; method in brief: as §1
[4] = Antiproliferative activity against human doxorubicin-resistant MCF7 cells after 48 hrs by MTT assay; type: functional, cell-based; conditions: MCF7, 48 h
Method in brief: (§2)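 MCF-7/ADR (doxorubicin-resistant) and A549/T (taxol-resistant) cells in RPMI-1640 with 10% FBS and penicillin/streptomycin. Log-phase cells at 40,000-50,000 cells/mL exposed to graded concentrations for 48 h. MTT 3 h, DMSO solubilization, absorbance 570 nm. IC50 from percent growth versus untreated control; mean ± SEM of ≥3 independent experiments.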

MCF7 [5] = experiment: Resistance ratio, ratio of IC50 for human doxorubicin-resistant MCF7 cells to IC50 for human MCF7 cells; type: functional
Method in brief: (§3)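 MTT assay: log-phase cells at 40,000-50,000 cells/mL in RPMI-1640 with 10% FBS, exposed to graded concentrations for 48 h, then MTT 3 h, DMSO solubilization, absorbance at 570 nm. IC50 from growth versus untreated control, at least three independent experiments. Ratio = resistant-line IC50 / parental-line IC50.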

A549 [6] = experiment: Resistance ratio, ratio of IC50 for human taxol-resistant A549 cells to IC50 for human A549 cells; type: functional; method in brief: as §3
[7] = Inhibition of pig microtubule polymerization after 30 mins by turbidimetric assay; parameters: species or system Sus scrofa
Method in brief: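 Porcine-brain MAP-rich tubulin at 3 mg/mL preincubated 30 min at 4 °C in 0.1 M PIPES pH 6.9, 2 mM MgCl2, 0.5 mM EGTA. Compounds added 2 min before the run, then 1 mM GTP. Turbidity followed kinetically at 340 nm at 37 °C; assembly IC50 derived by Hamel's method.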

[8] = Antiproliferative activity against human HCC827 cells after 48 hrs by MTT assay; type: functional, cell-based; conditions: HCC827, 48 h
NCI-H1975 [9] = experiment: Resistance ratio, ratio of IC50 for human gefitinib-resistant NCI-H1975 cells to IC50 for human HCC827 cells; type: functional
MCF7 [10] = experiment: Antiproliferative activity against human MCF7 cells after 48 hrs by MTT assay; type: functional, cell-based; conditions: MCF7, 48 h; method in brief: as §1
NCI-H1975 [11] = experiment: Antiproliferative activity against human gefitinib-resistant NCI-H1975 cells after 48 hrs by MTT assay; type: functional, cell-based; conditions: NCI-H1975, 48 h
A549 [12] = experiment: Antiproliferative activity against human taxol-resistant A549 cells after 48 hrs by MTT assay; type: functional, cell-based; conditions: A549, 48 h; method in brief: as §2
A549 [13] = experiment: Antiproliferative activity against human A549 cells after 48 hrs by MTT assay; type: functional, cell-based; conditions: A549, 48 h; method in brief: as §1
Tubulin (Homo sapiens) = Tubulin (Homo sapiens) (UniProt P68371+Q9H4B7+P0DPH7+P68366+Q13509+Q71U36+P04350+Q3ZCM7+P07437+P68363+Q9BQE3+Q6PEY2+Q13885+Q9BVA1+Q9BUF5); experiment: Binding affinity to tubulin in human HepG2 cells at 5 uM after 4 hrs by EBI competition assay; type: cell-based
Method in brief: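 HepG2 cells seeded at 500,000 cells/well, allowed to adhere, then treated with compound for 4 h. EBI added at 100 µM for 1.5 h. Cell extracts (about 20 µg protein) run on 10% SDS-PAGE, blotted to PVDF, probed with anti-β-tubulin, detected by ECL with GAPDH as loading control. Read-out is loss of the faster-migrating β-tubulin–EBI adduct band.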

Mus musculus [14] = experiment: Toxicity in Balb/c athymic nude mouse xenografted with human SKOV3 cells assessed as loss in body weight at 10 mg/kg, ip administered daily; type: organism-based, SK-OV-3; conditions: in vivo
Method in brief: (§4)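 Female Balb/C athymic nude mice, 5-6 weeks old, bearing s.c. right-flank xenografts (cells in HBSS). Once tumors averaged 100 mm3, animals were randomized into groups of 6 and dosed i.p. once daily. Body weight was recorded every two days during treatment.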

Mus musculus [15] = experiment: Toxicity in Balb/c athymic nude mouse xenografted with human HCT116 cells assessed as loss in body weight at 10 mg/kg, ip administered daily; type: organism-based, HCT-116; conditions: in vivo; method in brief: as §4
HCT-116 [16] = experiment: Antitumor activity against human HCT116 cells xenografted in Balb/c athymic nude mouse assessed as tumor growth inhibition at 10 mg/kg, ip administered daily after 42 days; type: functional; conditions: HCT-116, ip, 1008 h, read-out: TGI
Method in brief: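 Female Balb/C athymic nude mice, 5-6 weeks old, given s.c. tumor cells in HBSS into the right flank. Once tumors averaged 100 mm3, animals were randomized into groups of 6 and given daily i.p. injections. Tumor volume (π/6 × length × width²) was measured every two days. Inhibition = (1 − treated/control tumor weight) × 100%, taken at day 42.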

| Structure (SMILES) | IC50 (HCT-116 [1]) [nM] | IC50 (HepG2) [nM] | IC50 [2] [nM] | IC50 [3] [nM] | IC50 (SK-OV-3) [nM] | other results |
| --- | --- | --- | --- | --- | --- | --- |
| CCOc1ccc(-c2nc(NS(=O)(=O)c3ccc(C)c(C)c3)sc2-c2cc(OC)c(OC)c(OC)c2)cc1 | > 5000 | > 5000 | > 5000 | > 5000 | > 5000 | – |
| CCOC(=O)c1nc(-c2ccc(OCC)cc2)c(-c2cc(OC)c(OC)c(OC)c2)s1 | > 5000 | > 5000 | > 5000 | > 5000 | > 5000 | – |
| COc1cccc2c1C(=O)c1c(O)c3c(c(O)c1C2=O)C[C@@](O)(C(=O)CO)C[C@@H]3O[C@H]1C[C@H](N)[C@H](O)[C@H](C)O1 [DOXORUBICIN] | – | – | – | – | – | IC50 [4]: 5300 nM |
| CCOc1ccc(-c2nc(NS(=O)(=O)c3ccc([N+](=O)[O-])cc3OC)sc2-c2cc(OC)c(OC)c(OC)c2)cc1 | > 5000 | > 5000 | > 5000 | > 5000 | > 5000 | – |
| CCOc1ccc(-c2nc(NC(=O)C(C)C)sc2-c2cc(OC)c(OC)c(OC)c2)cc1 | 22.5 | 177 | 22.5 | 65.2 | 85.2 | – |
| CCOc1ccc(-c2nc(NS(=O)(=O)c3ccc(Br)cc3C(F)(F)F)sc2-c2cc(OC)c(OC)c(OC)c2)cc1 | > 5000 | > 5000 | > 5000 | > 5000 | > 5000 | – |
| CCNC(=O)Nc1nc(-c2ccc(OCC)cc2)c(-c2cc(OC)c(OC)c(OC)c2)s1 | 22.1 | 30.7 | 1.3 | 10.6 | 29.2 | Ratio IC50 (MCF7 [5]): 1.7; Ratio IC50 (A549 [6]): 0.64; IC50 [4]: 727 nM; IC50 [7]: 3900 nM; IC50 [8]: 623 nM; Ratio IC50 (NCI-H1975 [9]): 0.35; IC50 (MCF7 [10]): 417 nM; IC50 (NCI-H1975 [11]): 220 nM; IC50 (A549 [12]): 140 nM; IC50 (A549 [13]): 103 nM; Activity (Tubulin (Homo sapiens)): inactive |
| CCOc1ccc(-c2nc(C(OCC)OCC)sc2-c2cc(OC)c(OC)c(OC)c2)cc1 | > 5000 | > 5000 | > 5000 | > 5000 | > 5000 | – |
| CCOc1ccc(-c2nc(N(Cc3ccccc3)Cc3ccccc3)sc2-c2cc(OC)c(OC)c(OC)c2)cc1 | > 5000 | > 5000 | > 5000 | > 5000 | > 5000 | – |
| CCOc1ccc(-c2nc(NC(=O)CC)sc2-c2cc(OC)c(OC)c(OC)c2)cc1 | 50.5 | 40.6 | 5.1 | 10.8 | 60.4 | IC50 [7]: > 10000 nM |
| CCOc1ccc(-c2nc(NS(=O)(=O)c3ccc(OC)c(F)c3)sc2-c2cc(OC)c(OC)c(OC)c2)cc1 | > 5000 | > 5000 | > 5000 | > 5000 | > 5000 | – |
| CCOc1ccc(-c2nc(C=O)sc2-c2cc(OC)c(OC)c(OC)c2)cc1 | 48 | 50 | 104 | 106 | 9 | IC50 [7]: > 10000 nM |
| CCOc1ccc(-c2nc(NC(C)=O)sc2-c2cc(OC)c(OC)c(OC)c2)cc1 | 10.2 | 60.9 | 10.2 | 13 | 167 | – |
| COc1ccc(/C=C\c2cc(OC)c(OC)c(OC)c2)cc1O [COMBRETASTATIN A4] | – | – | – | – | – | IC50 [7]: 5910 nM |
| COc1cc2c(c(OC)c1OC)-c1ccc(OC)c(=O)cc1[C@@H](NC(C)=O)CC2 [COLCHICINE] | – | – | – | – | – | IC50 [7]: 5020 nM |
| CCOc1ccc(-c2sc(N)nc2-c2cc(OC)c(OC)c(OC)c2)cc1 | 9.2 | 8.3 | 8.6 | 10 | 8.4 | – |
| CCCC(=O)Nc1nc(-c2ccc(OCC)cc2)c(-c2cc(OC)c(OC)c(OC)c2)s1 | 18 | 76.8 | 18 | 11 | 105 | IC50 [7]: 9040 nM; Activity (Tubulin (Homo sapiens)): inactive |
| CCOc1ccc(-c2nc(C(C)(C)C)sc2-c2cc(OC)c(OC)c(OC)c2)cc1 | > 5000 | > 5000 | > 5000 | > 5000 | > 5000 | – |
| CCCN(CCC)c1nc(-c2ccc(OCC)cc2)c(-c2cc(OC)c(OC)c(OC)c2)s1 | > 5000 | > 5000 | > 5000 | > 5000 | > 5000 | – |
| COc1ccc(-c2nc(N)sc2-c2cc(OC)c(OC)c(OC)c2)cc1 | 93.7 | 50.6 | 14 | 9 | 110 | – |
| CCOc1ccc(-c2nc(N(CC)CC)sc2-c2cc(OC)c(OC)c(OC)c2)cc1 | > 5000 | > 5000 | > 5000 | > 5000 | > 5000 | – |
| CCOc1ccc(-c2nc(NS(=O)(=O)c3ccsc3Cl)sc2-c2cc(OC)c(OC)c(OC)c2)cc1 | > 5000 | > 5000 | > 5000 | > 5000 | > 5000 | – |
| CCOc1ccc(-c2ncsc2-c2cc(OC)c(OC)c(OC)c2)cc1 | 62 | 65 | 86 | 128 | 10 | Ratio IC50 (MCF7 [5]): 1.3; Ratio IC50 (A549 [6]): 0.45; IC50 [4]: 1560 nM; IC50 [7]: 3550 nM; IC50 [8]: 469 nM; Ratio IC50 (NCI-H1975 [9]): 2.38; IC50 (MCF7 [10]): 1160 nM; IC50 (NCI-H1975 [11]): 1120 nM; IC50 (A549 [12]): 425 nM; IC50 (A549 [13]): 696 nM; Activity (Tubulin (Homo sapiens)): inactive |
| CCOc1ccc(-c2nc(N(C)C)sc2-c2cc(OC)c(OC)c(OC)c2)cc1 | > 5000 | > 5000 | > 5000 | > 5000 | > 5000 | – |
| O=c1[nH]cc(F)c(=O)[nH]1 [FLUOROURACIL] | – | – | – | – | – | Activity (Mus musculus [14]): Toxic; Activity (Mus musculus [15]): Toxic; inhibition in vivo at 10 mg/kg (HCT-116 [16]): 37.3% |
| C=CCN(CC=C)c1nc(-c2ccc(OCC)cc2)c(-c2cc(OC)c(OC)c(OC)c2)s1 | > 5000 | > 5000 | > 5000 | > 5000 | > 5000 | – |
| CCOc1ccc(-c2nc(C)sc2-c2cc(OC)c(OC)c(OC)c2)cc1 | 64 | 368 | 106 | 126 | 68 | IC50 [7]: > 10000 nM |
